Active and inactive are the calls of the source. The rule behind the calls is not given here.
Tests used:
Mus musculus [1] = assay: Toxicity in human HCT116 cells xenografted Rag1 knockout mouse assessed as mortality at 20 mg/kg, ip qd for 14 days; type: organism-based, HCT-116; design: dose 20 mg/kg, route intraperitoneal; settings: in vivo, 336 h
Summary of the method: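 Age-matched specific pathogen-free female Rag1-/- mice bearing subcutaneous HCT-116 tumours (5 × 10⁶ cells inoculated in PBS), n = 7 per group. Drug given ip at 20 mg/kg once daily for 14 days in 7.5% DMSO/42.5% PEG-400/20% 2-hydroxypropyl-β-cyclodextrin/30% water; controls received vehicle alone. Bodyweight recorded daily; mice culled when weight loss exceeded 20% of starting weight.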

[2] = biological target: T1, Phosphatidylinositol 4,5-bisphosphate 3-kinase catalytic subunit delta isoform (Homo sapiens, UniProt O00329); assay: Inhibition of recombinant PI3K p110delta using L-alpha-phosphatidylinositol as substrate and [gamma33P]ATP after 60 mins by thin layer chromatographic technique
T1 sequence (O00329 whole entry): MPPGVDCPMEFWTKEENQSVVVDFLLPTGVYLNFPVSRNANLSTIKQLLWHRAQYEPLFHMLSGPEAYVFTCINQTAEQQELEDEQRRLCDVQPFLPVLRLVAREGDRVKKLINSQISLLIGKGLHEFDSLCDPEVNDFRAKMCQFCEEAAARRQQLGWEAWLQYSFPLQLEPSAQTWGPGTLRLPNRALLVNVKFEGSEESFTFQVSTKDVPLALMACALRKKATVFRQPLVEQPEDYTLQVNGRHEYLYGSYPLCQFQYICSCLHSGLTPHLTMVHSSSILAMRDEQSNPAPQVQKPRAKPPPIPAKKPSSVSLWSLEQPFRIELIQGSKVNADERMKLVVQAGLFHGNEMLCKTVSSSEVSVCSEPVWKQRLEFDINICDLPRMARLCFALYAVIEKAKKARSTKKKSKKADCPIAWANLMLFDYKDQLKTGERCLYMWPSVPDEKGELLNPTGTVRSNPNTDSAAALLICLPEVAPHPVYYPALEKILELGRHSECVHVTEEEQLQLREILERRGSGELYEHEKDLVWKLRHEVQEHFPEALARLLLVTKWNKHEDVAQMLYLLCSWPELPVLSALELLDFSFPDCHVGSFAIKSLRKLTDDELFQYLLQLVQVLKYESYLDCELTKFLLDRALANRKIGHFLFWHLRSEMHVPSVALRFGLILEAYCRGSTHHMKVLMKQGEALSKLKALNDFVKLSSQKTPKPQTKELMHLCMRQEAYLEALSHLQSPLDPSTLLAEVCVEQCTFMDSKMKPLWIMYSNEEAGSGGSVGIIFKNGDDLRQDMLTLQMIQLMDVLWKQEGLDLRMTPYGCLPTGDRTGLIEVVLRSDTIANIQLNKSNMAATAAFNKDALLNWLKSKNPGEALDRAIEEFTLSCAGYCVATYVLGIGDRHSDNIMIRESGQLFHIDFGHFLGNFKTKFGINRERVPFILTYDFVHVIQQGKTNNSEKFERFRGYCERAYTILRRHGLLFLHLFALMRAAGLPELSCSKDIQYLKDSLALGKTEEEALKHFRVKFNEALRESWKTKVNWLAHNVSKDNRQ
Summary of the method: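 In-house recombinant class Ia PI3K isoform (0.1 µg) with L-α-phosphatidylinositol substrate in lipid kinase buffer (Tris–HCl pH 7.4, NaCl, EDTA), 1% DMSO final. Started with ATP mix (5 mM MgCl₂, 100 µM ATP plus [γ-³³P]ATP), 1 h at room temperature, stopped with 1 M HCl. Lipids extracted in two steps, separated by TLC, read by phosphorimager. Nine inhibitor concentrations; IC50 averaged over two experiments.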

[3] = biological target: Phosphatidylinositol 4,5-bisphosphate 3-kinase catalytic subunit alpha isoform (Homo sapiens, UniProt P42336, E545K); assay: Inhibition of recombinant PI3K p110alpha E545K mutant using L-alpha-phosphatidylinositol as substrate and [gamma33P]ATP after 60 mins by thin layer chromatographic technique
[4] = biological target: T2, Phosphatidylinositol 4,5-bisphosphate 3-kinase catalytic subunit alpha isoform (Homo sapiens, UniProt P42336, H1047R); assay: Inhibition of recombinant PI3K p110alpha H1047R mutant using L-alpha-phosphatidylinositol as substrate and [gamma33P]ATP after 60 mins by thin layer chromatographic technique
[5] = biological target: Phosphatidylinositol 4,5-bisphosphate 3-kinase catalytic subunit gamma isoform (Homo sapiens, UniProt P48736); assay: Inhibition of PI3K p110gamma
Summary of the method: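 Recombinant PI3K isoform made in-house, mixed with phosphatidylinositol substrate and inhibitor in 1% DMSO. Lipid kinase buffer (2× stock: 40 mM Tris-HCl pH 7.4, 200 mM NaCl, 1 mM EDTA). Started with ATP/MgCl₂ (5 mM)/[γ-³³P]ATP mix, 1 h at room temperature, stopped with 1 M HCl. Lipids extracted, separated by TLC and read by phosphorimager. Nine concentrations, run twice, IC50s averaged.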

[6] = biological target: Serine/threonine-protein kinase mTOR (Homo sapiens, UniProt P42345); assay: Inhibition of mTOR
[7] = biological target: Dual specificity mitogen-activated protein kinase kinase 1 (Homo sapiens) (UniProt Q02750); assay: Inhibition of MKK1 assessed as residual activity at 10 uM
[8] = biological target: Ribosomal protein S6 kinase alpha-1 (Homo sapiens) (UniProt Q15418); assay: Inhibition of RSK1 assessed as residual activity at 1 uM
[9] = biological target: Ribosomal protein S6 kinase alpha-1 (Homo sapiens) (UniProt Q15418); assay: Inhibition of RSK1 assessed as residual activity at 10 uM
[10] = Inhibition of PKA assessed as residual activity at 1 uM
[11] = Inhibition of PKA assessed as residual activity at 10 uM
[12] = biological target: Misshapen-like kinase 1 (Homo sapiens) (UniProt Q8N4C8); assay: Inhibition of MINK1 assessed as residual activity at 1 uM
[13] = biological target: Misshapen-like kinase 1 (Homo sapiens) (UniProt Q8N4C8); assay: Inhibition of MINK1 assessed as residual activity at 10 uM
[14] = biological target: T2, Phosphatidylinositol 4,5-bisphosphate 3-kinase catalytic subunit alpha isoform; assay: Inhibition of PI3K […] H1047R mutant-mediated PKB phosphorylation at Ser473 in human HCT116 cells after 15 mins by immunoblot analysis; type: cell-based, HCT-116
Summary of the method: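 HCT-116 cells in MEM alpha with 10% FBS and penicillin/streptomycin were seeded, grown 1 day, then serum-starved overnight. They were exposed to a range of inhibitor concentrations in DMSO (0.1% final) for 15 min, then stimulated with 500 nM insulin for 5 min. Phospho-PKB (Ser473 or Thr308) was detected by immunoblotting.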

Mus musculus [15] = assay: Toxicity in human HCT116 cells xenografted Rag1 knockout mouse assessed as body weight loss at 20 mg/kg, ip qd measured after 10 days relative to untreated control; type: organism-based, HCT-116; design: dose 20 mg/kg, route intraperitoneal; settings: in vivo, 240 h
Summary of the method: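 Female specific-pathogen-free Rag1−/− mice carrying subcutaneous HCT-116 tumours, given 20 mg/kg ip daily for 14 days in a DMSO/PEG-400/hydroxypropyl-β-cyclodextrin/water vehicle; controls received vehicle; n = 7 per group. Bodyweight recorded daily; mice culled if loss exceeded 20% of starting weight.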

[16] = biological target: Phosphatidylinositol 4,5-bisphosphate 3-kinase catalytic subunit alpha isoform (Homo sapiens, UniProt P42336); settings: 100 nM
Sequence of Phosphatidylinositol 4,5-bisphosphate 3-kinase catalytic subunit alpha isoform (Homo sapiens, UniProt P42336) (P42336 whole entry, canonical isoform): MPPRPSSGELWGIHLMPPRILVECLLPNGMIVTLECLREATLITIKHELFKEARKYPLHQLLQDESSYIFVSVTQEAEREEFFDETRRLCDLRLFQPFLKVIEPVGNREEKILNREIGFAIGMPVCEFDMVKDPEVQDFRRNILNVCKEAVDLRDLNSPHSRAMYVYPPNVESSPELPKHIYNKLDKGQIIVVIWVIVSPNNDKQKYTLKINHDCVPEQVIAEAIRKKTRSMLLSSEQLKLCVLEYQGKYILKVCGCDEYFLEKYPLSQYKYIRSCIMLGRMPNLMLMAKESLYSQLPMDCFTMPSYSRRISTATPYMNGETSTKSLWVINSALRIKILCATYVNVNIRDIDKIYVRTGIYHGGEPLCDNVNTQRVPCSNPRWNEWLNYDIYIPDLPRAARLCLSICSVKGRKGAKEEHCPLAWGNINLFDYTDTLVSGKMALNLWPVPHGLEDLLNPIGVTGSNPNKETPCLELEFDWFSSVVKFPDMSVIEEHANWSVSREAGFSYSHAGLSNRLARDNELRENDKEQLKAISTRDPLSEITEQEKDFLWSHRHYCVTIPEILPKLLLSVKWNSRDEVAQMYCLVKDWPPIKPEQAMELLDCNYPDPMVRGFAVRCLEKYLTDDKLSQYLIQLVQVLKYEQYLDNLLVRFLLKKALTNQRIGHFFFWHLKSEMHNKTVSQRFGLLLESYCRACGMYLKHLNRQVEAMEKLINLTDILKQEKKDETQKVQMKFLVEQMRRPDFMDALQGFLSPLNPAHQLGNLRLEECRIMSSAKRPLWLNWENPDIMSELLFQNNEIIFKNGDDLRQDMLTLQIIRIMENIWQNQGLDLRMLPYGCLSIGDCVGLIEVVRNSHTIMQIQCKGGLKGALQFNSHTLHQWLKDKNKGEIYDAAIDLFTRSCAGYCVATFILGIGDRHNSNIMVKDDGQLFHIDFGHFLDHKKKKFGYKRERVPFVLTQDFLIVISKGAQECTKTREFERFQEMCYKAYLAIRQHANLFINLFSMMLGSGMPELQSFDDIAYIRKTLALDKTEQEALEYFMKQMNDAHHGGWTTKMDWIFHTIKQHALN

Sequence of Misshapen-like kinase 1 (Homo sapiens) (Q8N4C8 whole entry, looked up, canonical isoform): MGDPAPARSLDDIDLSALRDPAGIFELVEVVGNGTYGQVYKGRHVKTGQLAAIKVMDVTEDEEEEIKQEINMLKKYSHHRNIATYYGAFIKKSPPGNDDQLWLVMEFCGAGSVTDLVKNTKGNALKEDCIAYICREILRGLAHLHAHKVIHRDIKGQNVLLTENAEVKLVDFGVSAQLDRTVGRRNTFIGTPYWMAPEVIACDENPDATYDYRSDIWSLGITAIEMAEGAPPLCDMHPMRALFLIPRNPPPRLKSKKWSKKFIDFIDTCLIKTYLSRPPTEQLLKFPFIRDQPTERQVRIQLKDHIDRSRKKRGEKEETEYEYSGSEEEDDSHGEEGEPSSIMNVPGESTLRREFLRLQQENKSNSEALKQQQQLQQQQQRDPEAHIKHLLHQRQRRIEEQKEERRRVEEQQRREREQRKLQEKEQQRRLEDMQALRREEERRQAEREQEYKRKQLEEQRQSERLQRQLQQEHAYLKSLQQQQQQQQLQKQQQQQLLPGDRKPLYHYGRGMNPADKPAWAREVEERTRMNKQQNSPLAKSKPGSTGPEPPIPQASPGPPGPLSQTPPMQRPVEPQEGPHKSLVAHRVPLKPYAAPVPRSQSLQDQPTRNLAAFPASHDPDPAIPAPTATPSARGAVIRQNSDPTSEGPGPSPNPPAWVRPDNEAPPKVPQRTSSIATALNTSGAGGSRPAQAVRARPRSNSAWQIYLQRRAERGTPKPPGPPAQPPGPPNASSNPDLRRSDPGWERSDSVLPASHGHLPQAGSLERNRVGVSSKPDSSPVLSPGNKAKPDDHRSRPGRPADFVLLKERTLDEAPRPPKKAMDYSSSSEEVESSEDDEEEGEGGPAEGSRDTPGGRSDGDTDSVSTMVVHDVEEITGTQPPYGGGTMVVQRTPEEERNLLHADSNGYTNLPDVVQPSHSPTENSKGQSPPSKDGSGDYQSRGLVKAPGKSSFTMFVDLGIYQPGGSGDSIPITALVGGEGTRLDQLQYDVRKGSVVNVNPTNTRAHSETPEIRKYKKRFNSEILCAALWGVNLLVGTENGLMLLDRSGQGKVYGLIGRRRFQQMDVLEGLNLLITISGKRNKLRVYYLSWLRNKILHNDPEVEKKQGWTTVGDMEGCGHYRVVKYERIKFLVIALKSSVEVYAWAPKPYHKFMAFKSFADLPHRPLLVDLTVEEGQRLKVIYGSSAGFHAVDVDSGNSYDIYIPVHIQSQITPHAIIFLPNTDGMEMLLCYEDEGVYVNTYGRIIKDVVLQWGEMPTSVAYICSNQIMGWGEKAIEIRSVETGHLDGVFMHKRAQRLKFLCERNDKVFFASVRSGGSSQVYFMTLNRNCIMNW
T2 sequence (P42336 whole entry H1047R, canonical isoform): as the sequence (P42336 whole entry, canonical isoform) above, with H1047R counted along it
Sequence of Ribosomal protein S6 kinase alpha-1 (Homo sapiens) (Q15418 whole entry): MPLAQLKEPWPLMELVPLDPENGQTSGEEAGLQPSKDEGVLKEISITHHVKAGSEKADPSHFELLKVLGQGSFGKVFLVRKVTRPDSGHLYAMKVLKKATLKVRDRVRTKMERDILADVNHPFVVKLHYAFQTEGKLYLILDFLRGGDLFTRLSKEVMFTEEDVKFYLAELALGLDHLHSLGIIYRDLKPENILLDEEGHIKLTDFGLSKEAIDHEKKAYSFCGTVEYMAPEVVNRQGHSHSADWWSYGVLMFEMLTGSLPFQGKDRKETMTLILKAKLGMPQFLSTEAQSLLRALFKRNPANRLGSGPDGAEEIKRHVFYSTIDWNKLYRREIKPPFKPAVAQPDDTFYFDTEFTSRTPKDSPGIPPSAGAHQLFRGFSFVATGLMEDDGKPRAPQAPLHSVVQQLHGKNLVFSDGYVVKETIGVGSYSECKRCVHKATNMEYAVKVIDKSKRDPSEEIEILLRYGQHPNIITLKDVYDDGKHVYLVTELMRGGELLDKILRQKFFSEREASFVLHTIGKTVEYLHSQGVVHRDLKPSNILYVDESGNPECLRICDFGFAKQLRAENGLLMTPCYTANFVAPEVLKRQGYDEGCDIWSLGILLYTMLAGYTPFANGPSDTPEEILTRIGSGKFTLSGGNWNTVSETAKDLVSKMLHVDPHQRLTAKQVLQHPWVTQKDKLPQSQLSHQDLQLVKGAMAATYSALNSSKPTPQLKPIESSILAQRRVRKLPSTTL
Sequence of Phosphatidylinositol 4,5-bisphosphate 3-kinase catalytic subunit alpha isoform (Homo sapiens, UniProt P42336, E545K) (P42336 whole entry E545K, canonical isoform): as the sequence (P42336 whole entry, canonical isoform) above, with E545K counted along it
Sequence of Phosphatidylinositol 4,5-bisphosphate 3-kinase catalytic subunit gamma isoform (P48736 whole entry, canonical isoform): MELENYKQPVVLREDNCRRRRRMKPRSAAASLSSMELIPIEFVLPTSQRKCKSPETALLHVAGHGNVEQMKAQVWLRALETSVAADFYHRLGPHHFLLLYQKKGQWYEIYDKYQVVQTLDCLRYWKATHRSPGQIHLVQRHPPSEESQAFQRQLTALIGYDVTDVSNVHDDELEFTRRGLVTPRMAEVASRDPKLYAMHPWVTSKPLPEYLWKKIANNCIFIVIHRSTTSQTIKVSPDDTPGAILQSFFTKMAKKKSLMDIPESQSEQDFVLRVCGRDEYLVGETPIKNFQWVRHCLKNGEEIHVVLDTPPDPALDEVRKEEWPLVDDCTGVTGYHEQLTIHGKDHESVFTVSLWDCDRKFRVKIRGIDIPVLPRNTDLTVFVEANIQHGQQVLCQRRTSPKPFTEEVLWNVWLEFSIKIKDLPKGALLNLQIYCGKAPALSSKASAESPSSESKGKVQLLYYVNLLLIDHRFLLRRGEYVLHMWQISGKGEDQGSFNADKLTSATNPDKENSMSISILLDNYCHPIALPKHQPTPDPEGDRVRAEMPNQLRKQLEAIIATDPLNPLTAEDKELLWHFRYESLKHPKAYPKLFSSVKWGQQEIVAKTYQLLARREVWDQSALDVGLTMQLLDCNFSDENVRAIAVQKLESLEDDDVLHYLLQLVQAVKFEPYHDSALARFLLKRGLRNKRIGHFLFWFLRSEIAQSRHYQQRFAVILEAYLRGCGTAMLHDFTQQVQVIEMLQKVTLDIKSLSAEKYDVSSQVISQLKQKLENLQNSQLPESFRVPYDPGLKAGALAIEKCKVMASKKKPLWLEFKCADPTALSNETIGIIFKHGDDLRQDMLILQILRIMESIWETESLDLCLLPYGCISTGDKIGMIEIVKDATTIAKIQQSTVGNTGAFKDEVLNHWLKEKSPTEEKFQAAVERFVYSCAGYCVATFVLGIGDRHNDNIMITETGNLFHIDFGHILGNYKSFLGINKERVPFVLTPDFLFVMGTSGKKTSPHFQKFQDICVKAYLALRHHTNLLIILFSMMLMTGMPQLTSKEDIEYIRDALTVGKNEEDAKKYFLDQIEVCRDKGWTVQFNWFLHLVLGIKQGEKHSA
Sequence of Dual specificity mitogen-activated protein kinase kinase 1 (Homo sapiens) (Q02750 whole entry): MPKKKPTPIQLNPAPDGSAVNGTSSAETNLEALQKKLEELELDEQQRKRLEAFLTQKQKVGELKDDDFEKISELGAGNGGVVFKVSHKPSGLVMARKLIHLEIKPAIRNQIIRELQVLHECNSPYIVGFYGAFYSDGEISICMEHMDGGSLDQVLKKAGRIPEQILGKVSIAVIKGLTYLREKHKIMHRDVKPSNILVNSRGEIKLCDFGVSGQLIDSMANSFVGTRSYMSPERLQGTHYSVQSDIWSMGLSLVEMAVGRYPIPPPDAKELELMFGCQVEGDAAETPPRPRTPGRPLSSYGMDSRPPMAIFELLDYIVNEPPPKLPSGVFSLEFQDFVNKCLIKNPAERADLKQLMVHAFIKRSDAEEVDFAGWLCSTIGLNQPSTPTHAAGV

Cc1ccc([N+](=O)[O-])cc1S(=O)(=O)N(C)/N=C/c1cnn2ccc(C#N)cc12
Activity (Mus musculus [1]): Non-toxic
IC50 [2]: 49 nM
IC50 [3]: 0.7 nM
IC50 [4]: 0.5 nM
IC50 [5]: 14 nM
IC50 [6]: 300 nM
Activity [7]: 8%
Activity [8]: 4%
Activity [9]: 2%
Activity [10]: 1%
Activity [11]: 1%
Activity [12]: 5%
Activity [13]: 2%
IC50 [14]: 23 nM
Activity (Mus musculus [15]): 15%
inhibition [16]: inactive
